The subject of assay [1] is MDA-MB-231. Nature of the assay: Cell cycle arrest in human MDA-MB-231 cells assessed as decrease in cells in S phase after 24 hrs using annexin V/propidium iodide staining by flow cytometry. Format: functional, cell-based. In a few lines: (§1)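 Cells cultured in RPMI 1640 with 10% heat-inactivated FCS, 37 °C, 5% CO2. After 24 h of growth, cells were treated with test samples dissolved in DMSO for a further 24 h. Cell cycle distribution was measured by FACS with annexin V/propidium iodide double staining. For DNA content, singlet events were gated and 10 000-20 000 events were acquired. Read-out: percentage of cells in S phase and in sub-G0 phase.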
In general terms: Flow cytometry measures light scatter and fluorescence of single cells or particles in a stream.

In assay [2] the test system is MDA-MB-231. Nature of the assay: Cell cycle arrest in human MDA-MB-231 cells assessed as increase of cells in sub-G0 phase after 24 hrs using annexin V/propidium iodide staining by flow cytometry. It counts as functional, cell-based. In a few lines:
as §1

For assay [3], the system named is MDA-MB-231. Nature of the assay: Induction of apoptosis in human MDA-MB-231 cells assessed as loss of membrane […] at 1.2 to 30 ug/ml using Hoechst 33342/propidium iodide staining by FACS analysis. It counts as functional, cell-based. Conditions: TDE = time-dependent effect.
Assay [4] has as its system MDA-MB-231. Nature of the assay: Induction of apoptosis in human MDA-MB-231 cells assessed as chromatin segregation after 24 hrs using Hoechst 33342/propidium iodide staining […]. It counts as functional, cell-based.
Assay [5] concerns MDA-MB-231. Briefly: Induction of apoptosis in human MDA-MB-231 cells assessed as condensation of cytoplasm after 24 hrs using Hoechst 33342/propidium iodide staining by FACS analysis. It counts as functional, cell-based.
For assay [6], the system named is MDA-MB-231. Briefly: Cell cycle arrest in human MDA-MB-231 cells assessed as decrease in cells in S phase at 30 ug/ml after 24 hrs using annexin V/propidium iodide staining by flow cytometry (reference value: 13%). It counts as functional. The arrangement: scale not given: the % may be the effect or the level left. In outline: as §1
For assay [7], the system named is MDA-MB-231. Nature of the assay: Cytotoxicity against human MDA-MB-231 cells after 48 hrs by Alamar blue assay. Format: functional, cell-based. Conditions: MDA-MB-231, 48 h. In a few lines:
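Cells were seeded at 5000 per well and grown for 24 h. Samples were then added from DMSO solution, with 0.1% DMSO as vehicle control. After 48 h incubation, viability was read from Alamar blue colour spectrophotometrically at 540 nm.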
A general note: Alamar Blue is a resazurin reagent that responds to reducing activity.

Assay [8] deals with MDA-MB-231. Briefly: Induction of apoptosis in human MDA-MB-231 cells assessed as chromatin segregation at 1.2 to 30 ug/ml using Hoechst 33342/propidium iodide staining […]. Format: functional, cell-based. Conditions: TDE = time-dependent effect.
In assay [9] the test system is MDA-MB-231. Briefly: Induction of apoptosis in human MDA-MB-231 cells assessed as condensation of nucleus after 24 hrs using Hoechst 33342/propidium iodide staining […]. Format: functional, cell-based.
Assay [10] concerns MDA-MB-231. Briefly: Induction of apoptosis in human MDA-MB-231 cells assessed as chromatin condensation after 24 hrs using Hoechst 33342/propidium iodide staining […]. Format: functional, cell-based.
Assay [11] relates to MDA-MB-231. Nature of the assay: Induction of apoptosis in human MDA-MB-231 cells assessed as chromatin condensation at 1.2 to 30 ug/ml using Hoechst 33342/propidium iodide staining […]. Format: functional, cell-based. Conditions: TDE = time-dependent effect.
The test system of assay [12] is MDA-MB-231. Briefly: Induction of apoptosis in human MDA-MB-231 cells assessed as condensation of cytoplasm at 1.2 to 30 ug/ml […]. Format: functional, cell-based. As to conditions: TDE = time-dependent effect.
Assay [13] has as its system MDA-MB-231. Nature of the assay: Induction of apoptosis in human MDA-MB-231 cells assessed as loss of membrane […] after 24 hrs using Hoechst 33342/propidium iodide staining by FACS analysis. It counts as functional, cell-based.
Assay [14] deals with MDA-MB-231. Briefly: Induction of apoptosis in human MDA-MB-231 cells assessed as condensation of nucleus at 1.2 to 30 ug/ml using Hoechst 33342/propidium iodide staining […]. As to conditions: TDE = time-dependent effect. It counts as functional, cell-based.

The structures appear in SMILES notation. The source made the active and inactive calls. The rule behind the calls is not given here. Where only a bound is given, the exact number is not on record here.

In the case of `CC[C@@]1(O)C(=O)OCc2c1cc1n(c2=O)Cc2cc3ccccc3nc2-1`, the Activity result with MDA-MB-231 [1] is “Dose-dependent effect”. For the same compound, in the assay with MDA-MB-231 [2], the result was Active.

In the case of `C=C1[C@@H](c2ccc(O)c(OC)c2)O[C@@H](c2ccc(O)c(OC)c2)[C@@]12CCC1=C(C2)[C@@H](c2ccc(O)c(OC)c2)O[C@H]1c1ccc(O)c(OC)c1` [RAMONANIN A], the Activity result with MDA-MB-231 [3] was “tde”; in the assay on MDA-MB-231 [4] it was “Dose-dependent effect”; in the assay on MDA-MB-231 [1], “Dose-dependent effect”; in the assay with MDA-MB-231 [5] it was “Dose-dependent effect”; in the assay on MDA-MB-231 [6], under 4%; in the assay with MDA-MB-231 [8], “tde”. Moreover, the Activity result in the assay on MDA-MB-231 [9] was “Dose-dependent effect”; in the assay with MDA-MB-231 [10], “Dose-dependent effect”; in the assay with MDA-MB-231 [11] it was “tde”; with MDA-MB-231 [12] it was “tde”; in the assay on MDA-MB-231 [13], “Dose-dependent effect”; in the assay on MDA-MB-231 [14], “tde”. In addition, in the assay on MDA-MB-231 [7], the IC50 came out at 18 µM. Moreover, the result with MDA-MB-231 [2] was Active.

On to `C=C1[C@H](c2ccc(O)c(OC)c2)O[C@H](c2ccc(O)c(OC)c2)[C@@]12CCC1=C(C2)[C@@H](c2ccc(O)c(OC)c2)O[C@H]1c1ccc(O)c(OC)c1` [RAMONANIN B], for which the Activity result is “Dose-dependent effect” in the assay on MDA-MB-231 [1] and under 4% in the assay with MDA-MB-231 [6]. This compound also had an IC50 in the assay on MDA-MB-231 [7] of 18 µM. The outcome in the assay with MDA-MB-231 [2] was Active.

On to `C=C1[C@@H](c2ccc(O)c(OC)c2)O[C@@H](c2ccc(O)c(OC)c2)[C@@]12CCC1=C(C2)[C@H](c2ccc(O)c(OC)c2)O[C@@H]1c1ccc(O)c(OC)c1` [RAMONANIN C], for which, in the assay with MDA-MB-231 [7], the midpoint of inhibition, the IC50, lay at 18 µM.

In the case of `C=C1[C@@H](c2ccc(O)c(OC)c2)O[C@@H](c2ccc(O)c(OC)c2)[C@@]12CCC1=C(C2)[C@@H](c2ccc(O)c(OC)c2)O[C@@H]1c1ccc(O)c(OC)c1` [RAMONANIN D], the IC50 in the assay with MDA-MB-231 [7] was 18 µM.

The term IC50 denotes the concentration needed to halve the response being measured.

For the origin of these results see ChEMBL document CHEMBL1782023, “Spirocyclic lignans from Guaiacum (Zygophyllaceae) induce apoptosis in human breast cancer cell lines” (J Nat Prod, 2011).
